Results from ChEMBL document CHEMBL4020770, “Discovery of N-substituted-endo-3-(8-aza-bicyclo[3.2.1]oct-3-yl)-phenol and -phenyl carboxamide series of μ-opioid receptor antagonists” (Bioorg Med Chem Lett, 2017).

Key:
Liver [1] = assay: (§1) Half life in dog liver microsomes; format: ADME, Canis lupus familiaris, microsome; details: microsomes
[2] = target: Delta-type opioid receptor (Homo sapiens, UniProt P41143); assay: Displacement of [3H]DPN from recombinant human delta opioid receptor expressed in CHOK1 cell membranes
In short: (§2)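 Competition binding with the radioligand [3H]-DPN on membranes from CHO-K1 cells stably transfected with human recombinant μ or δ opioid receptor or guinea pig κ opioid receptor. Affinity is reported as pKi.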

Liver [3] = assay: (§3) Half life in rat liver microsomes; format: ADME, microsome; details: microsomes
Mu-type opioid receptor [4] = target: T1, Mu-type opioid receptor (Homo sapiens, UniProt P35372); assay: Displacement of [3H]DPN from recombinant human mu opioid receptor expressed in CHOK1 cell membranes; in short: as §2
Liver [5] = assay: (§4) Half life in human liver microsomes; format: ADME, microsome; details: microsomes
[6] = target: Kappa-type opioid receptor (Cavia porcellus, UniProt P41144); assay: Displacement of [3H]DPN from guinea pig kappa opioid receptor expressed in CHOK1 cell membranes; in short: as §2
[7] = as §1; format: ADME, Canis lupus familiaris, microsome; details: liver microsomes
[8] = as §3; format: ADME, microsome; details: liver microsomes
[9] = as §4; format: ADME, microsome; details: liver microsomes
Mu-type opioid receptor [10] = target: T1, Mu-type opioid receptor; assay: Intrinsic activity at recombinant human mu opioid receptor expressed in CHOK1 cells by [35S]GTPgammaS binding assay relative to DAMGO; format: functional, cell-based
In short: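 Membranes from CHO-K1 cells stably transfected with human recombinant μ-opioid receptor; agonist activity measured as [35S]-GTPγS binding. Maximum compound-evoked response minus basal, expressed as percentage of the maximum response evoked by DAMGO.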

Sequence of Kappa-type opioid receptor (P41144 whole entry): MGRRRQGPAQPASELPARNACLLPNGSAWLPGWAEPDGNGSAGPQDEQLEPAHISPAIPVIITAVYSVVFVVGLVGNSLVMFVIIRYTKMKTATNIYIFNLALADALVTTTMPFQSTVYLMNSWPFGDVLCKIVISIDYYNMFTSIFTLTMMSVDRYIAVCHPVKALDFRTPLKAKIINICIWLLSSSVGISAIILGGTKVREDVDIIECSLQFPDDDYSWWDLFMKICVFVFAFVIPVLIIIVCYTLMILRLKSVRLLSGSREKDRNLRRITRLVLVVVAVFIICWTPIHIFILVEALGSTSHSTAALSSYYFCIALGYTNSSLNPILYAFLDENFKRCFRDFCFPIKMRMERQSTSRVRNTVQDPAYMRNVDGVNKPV
T1 sequence (P35372 whole entry): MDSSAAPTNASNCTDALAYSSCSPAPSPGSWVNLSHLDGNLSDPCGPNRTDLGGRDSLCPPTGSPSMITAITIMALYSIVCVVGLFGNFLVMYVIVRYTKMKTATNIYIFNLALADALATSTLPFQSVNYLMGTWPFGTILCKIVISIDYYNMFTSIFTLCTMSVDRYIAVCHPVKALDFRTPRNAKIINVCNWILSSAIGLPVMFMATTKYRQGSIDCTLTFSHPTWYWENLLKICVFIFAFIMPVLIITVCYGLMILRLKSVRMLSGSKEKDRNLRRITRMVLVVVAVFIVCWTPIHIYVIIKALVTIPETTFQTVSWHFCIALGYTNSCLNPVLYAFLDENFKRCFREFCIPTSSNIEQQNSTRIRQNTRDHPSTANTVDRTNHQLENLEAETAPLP
Sequence of Delta-type opioid receptor (P41143 whole entry): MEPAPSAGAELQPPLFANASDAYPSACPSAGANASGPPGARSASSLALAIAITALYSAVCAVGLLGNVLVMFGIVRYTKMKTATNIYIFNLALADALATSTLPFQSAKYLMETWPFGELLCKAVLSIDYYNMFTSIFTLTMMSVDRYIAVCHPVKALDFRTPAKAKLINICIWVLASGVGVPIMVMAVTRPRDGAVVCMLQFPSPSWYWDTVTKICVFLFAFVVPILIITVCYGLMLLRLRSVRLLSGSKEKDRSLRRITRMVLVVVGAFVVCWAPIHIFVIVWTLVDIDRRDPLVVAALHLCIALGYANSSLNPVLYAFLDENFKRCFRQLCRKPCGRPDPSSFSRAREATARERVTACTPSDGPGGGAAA

Row | SMILES | t1/2 (Liver [1]) [min] | Ki [2] [nM] | t1/2 (Liver [3]) [min] | Ki (Mu-type opioid receptor [4]) [nM] | t1/2 (Liver [5]) [min] | Ki [6] [nM] | half-life [7] [min] | half-life [8] [min] | half-life [9] [min] | Intrinsic activity (Mu-type opioid receptor [10]) [%]
1 | CCCCCCCN1[C@@H]2CC[C@@H]1CC(c1cccc(C(N)=O)c1)C2 (stereo not given in full) | 2 | 501 | 7 | 31.6 | 10 | – | – | – | – | –
2 | CCCCCCCN1[C@@H]2CC[C@@H]1CC(c1cccc(C(N)=O)c1)C2 (relative stereo) | 20 | 3.16 | > 90 | 0.398 | 40 | 0.398 | – | – | – | –
3 | NC(=O)c1cccc(C2C[C@H]3CC[C@H](C2)N3CCCOc2ccccc2)c1 (relative stereo) | – | 3.98 | – | 0.2 | – | 0.794 | 7 | 2 | > 90 | –
4 | NC(=O)c1cccc(C2C[C@H]3CC[C@H](C2)N3CC(O)Cc2ccccc2)c1 (relative stereo) | – | 3.98 | 31 | 0.251 | – | 0.316 | > 90 | – | > 90 | –
5 | Oc1cccc(C2C[C@H]3CC[C@H](C2)N3CCCc2ccccc2)c1 (relative stereo; 12a) | – | 0.794 | – | 0.1 | – | 0.1 | 2 | 2 | 15 | –
6 | CCCCCCCN1[C@@H]2CC[C@@H]1CC(c1cccc(O)c1)C2 (relative stereo; 17b) | 9 | 251 | 2 | 20 | 2 | 25.1 | – | – | – | –
7 | Oc1cccc(C2C[C@H]3CC[C@H](C2)N3CCCOc2ccccc2)c1 (relative stereo; 19a) | 9 | 1.58 | – | 0.1 | – | 0.251 | – | 2 | 25 | –
8 | CC(C)(C)c1ccc(CN2[C@@H]3CC[C@@H]2CC(c2cccc(O)c2)C3)cc1 (relative stereo; 20a) | – | 0.501 | – | 0.1 | 16 | 0.1 | 5 | 2 | – | –
9 | O=C1c2ccccc2C(=O)N1CCCCN1[C@@H]2CC[C@@H]1CC(c1cccc(O)c1)C2 (relative stereo; 21a) | – | 25.1 | – | 0.794 | – | 0.794 | 11 | 18 | 33 | –
10 | O=C1c2ccccc2C(=O)N1CCCCN1[C@@H]2CC[C@@H]1CC(c1cccc(O)c1)C2 (relative stereo; 21b) | 12 | 794 | 21 | 39.8 | 38 | 79.4 | – | – | – | –
11 | O=C(CN1[C@@H]2CC[C@@H]1CC(c1cccc(O)c1)C2)C1CCCCC1 (relative stereo; 22a) | – | 0.501 | – | 0.1 | – | 0.01 | 2 | 2 | 12 | –
12 | NC(=O)c1cccc(C2C[C@H]3CC[C@H](C2)N3CCCc2ccccc2)c1 (relative stereo; 24a) | > 90 | 1.26 | > 90 | 0.126 | – | 0.158 | – | – | > 90 | –
13 | NC(=O)c1cccc(C2C[C@H]3CC[C@H](C2)N3CCCc2ccccc2)c1 (relative stereo; 24b) | 18 | 200 | 11 | 15.8 | – | – | – | – | – | –
14 | NC(=O)c1cccc(C2C[C@H]3CC[C@H](C2)N3Cc2c(F)cccc2F)c1 (relative stereo; 26a) | – | 316 | 26 | 31.6 | – | 15.8 | > 90 | – | > 90 | –
15 | NC(=O)c1cccc(C2C[C@H]3CC[C@H](C2)N3Cc2c(F)cccc2F)c1 (relative stereo; 26b) | – | 5010 | 74 | 1260 | – | 398 | – | – | – | –
16 | CC(C)(C)c1ccc(CN2[C@@H]3CC[C@@H]2CC(c2cccc(C(N)=O)c2)C3)cc1 (relative stereo; 28a) | – | 1.58 | – | 0.1 | – | 0.1 | > 90 | > 90 | > 90 | –
17 | NC(=O)c1cccc(C2C[C@H]3CC[C@H](C2)N3CCCCN2C(=O)c3ccccc3C2=O)c1 (relative stereo; 29a) | – | 79.4 | – | 1.58 | – | 3.16 | 18 | > 90 | > 90 | –
18 | NC(=O)c1cccc(C2C[C@H]3CC[C@H](C2)N3CC(=O)C2CCCCC2)c1 (relative stereo; 30a) | 21 | 2 | – | 0.158 | – | 0.1 | – | 70 | > 90 | –
19 | NC(=O)c1cccc(C2C[C@H]3CC[C@H](C2)N3CC(=O)C2CCCCC2)c1 (relative stereo; 30b) | 9 | 398 | 81 | 15.8 | – | 20 | – | – | – | –
20 | NC(=O)c1cccc(C2C[C@H]3CC[C@H](C2)N3CC(O)Cc2ccccc2)c1 (stereo in doubt; 31b) | 59 | 501 | 14 | 31.6 | – | 79.4 | – | – | – | –
21 | C[C@H]1CN(C[C@H](Cc2ccccc2)C(=O)NCC(=O)O)CC[C@@]1(C)c1cccc(O)c1 [ALVIMOPAN] | – | 5.01 | – | – | – | 5.01 | > 90 | > 90 | > 90 | -6
22 | C[N+]1(CC2CC2)CC[C@]23c4c5ccc(O)c4O[C@H]2C(=O)CC[C@@]3(O)[C@H]1C5 (stereo not given in full) [METHYLNALTREXONE] | – | – | – | 7.94 | – | 20 | > 90 | > 90 | > 90 | 24
